Paper PMC4360665 (CPT: Pharmacometrics & Systems Pharmacology, 2015)
“And” between values parts separate entries of the source, which are not always exact repeats. Equal values may be shown once. Read-outs that look alike come from different tables or passages of the source.

Assays:
[1] = tested on: P-glycoprotein (MDR1/ABCB1); conditions: cited from earlier work
recombinant CYP3A7 = recombinant CYP3A7 (Homo sapiens, UniProt P24462); assay: Substrate depletion assay with recombinant CYP3A7; assay type: in vitro ADME
recombinant CYP3A7, sequence (P24462 whole entry): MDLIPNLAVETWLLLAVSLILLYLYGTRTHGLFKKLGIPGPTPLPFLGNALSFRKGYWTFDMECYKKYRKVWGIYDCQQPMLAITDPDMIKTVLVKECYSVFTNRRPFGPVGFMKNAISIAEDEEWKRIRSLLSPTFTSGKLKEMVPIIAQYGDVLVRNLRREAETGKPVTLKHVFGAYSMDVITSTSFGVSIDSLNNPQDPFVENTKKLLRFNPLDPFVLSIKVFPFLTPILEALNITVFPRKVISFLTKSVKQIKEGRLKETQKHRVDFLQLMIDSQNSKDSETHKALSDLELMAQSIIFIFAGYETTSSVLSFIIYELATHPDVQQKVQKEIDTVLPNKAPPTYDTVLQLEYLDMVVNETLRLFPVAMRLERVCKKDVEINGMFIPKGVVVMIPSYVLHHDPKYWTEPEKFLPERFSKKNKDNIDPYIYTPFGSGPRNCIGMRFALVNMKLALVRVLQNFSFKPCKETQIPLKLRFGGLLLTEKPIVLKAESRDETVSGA
Summary of the method: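 Recombinant CYP3A7 (with reductase and cytochrome b5) was brought to 0.4 mg/ml protein with blank microsomes and incubated with sirolimus in 100 mM potassium phosphate, pH 7.4, at 37°C with shaking. NADPH regenerating system started the reaction (t = 0), with aliquots taken at serial times. Sirolimus remaining was measured by on-line SPE–HPLC–MS/MS against an internal standard. The slope of log % remaining versus time was converted to CLint per pmol CYP.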

CYP3A = assay type: in vitro ADME, human; conditions: ketoconazole at 1 µM; nine individual pediatric liver microsomes aged 1 month to 4 years; mean ± SD
Summary of the method: (§1)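 Substrate depletion of the test compound in nine individual pediatric liver microsomes in 100 mM potassium phosphate (pH 7.4) at 37°C, with and without CYP-selective inhibitor (1 µM; ketoconazole for CYP3A, montelukast for CYP2C8). NADPH regenerating system starts the reaction (t=0). Serial aliquots are extracted with methanol/ZnSO4 plus internal standard and analysed by online SPE-LC-MS/MS. kel comes from the log %-remaining vs time slope. % contribution is calculated from kel with and without inhibitor.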

CYP2C8 = biological target: T1, CYP2C8 (Homo sapiens, UniProt P10632); assay type: in vitro ADME; conditions: montelukast at 1 µM; nine individual pediatric liver microsomes aged 1 month to 4 years; mean ± SD
T1 sequence (P10632 1-490): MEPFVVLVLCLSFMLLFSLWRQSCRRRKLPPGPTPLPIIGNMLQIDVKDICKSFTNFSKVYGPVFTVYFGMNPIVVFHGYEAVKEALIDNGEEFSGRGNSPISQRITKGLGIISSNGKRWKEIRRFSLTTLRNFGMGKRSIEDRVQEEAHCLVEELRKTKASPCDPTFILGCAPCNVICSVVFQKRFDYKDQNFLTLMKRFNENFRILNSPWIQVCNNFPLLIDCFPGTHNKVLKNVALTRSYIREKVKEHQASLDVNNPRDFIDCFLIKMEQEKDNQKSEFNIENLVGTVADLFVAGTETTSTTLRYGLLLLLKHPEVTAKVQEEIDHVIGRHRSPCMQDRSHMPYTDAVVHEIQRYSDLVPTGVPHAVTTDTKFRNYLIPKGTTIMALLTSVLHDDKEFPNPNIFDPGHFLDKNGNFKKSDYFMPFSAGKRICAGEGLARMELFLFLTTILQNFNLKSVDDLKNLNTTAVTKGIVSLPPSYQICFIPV
Summary of the method: as §1

[2] = assay type: in vivo, human; conditions: for Mean sirolimus oral clearance: allometrically scaled (0.75, 70 kg)
Summary of the method: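 Oral dosing began at 0.8 mg/m2 twice daily, then adjusted to trough targets of 10 to 15 ng/ml. Concentrations were drawn at 8–14 days, then every 2 weeks (LLOQ 1.0 ng/ml). First-4-week samples (1–3 per patient) fed a Bayesian one-compartment estimator with pediatric neurofibromatosis priors, estimating clearance only. Clearances were scaled allometrically (exponent 0.75, 70 kg), and an Emax fit against age gave CLmatured and Age50.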

fold lower CLint of CYP3A7 than reported CYP3A4 activity (recombinant CYP3A7; CYP3A4 value from ref 17): 30 fold
fold lower CLint of CYP3A7 than reported CYP3A5 activity (recombinant CYP3A7; CYP3A5 value from ref 17): 13 fold
CLint for recombinant CYP3A7 (recombinant CYP3A7; substrate depletion, 37°C, pH 7.4): 0.30 µl/min/pmol CYP protein
% of Contribution of CYP3A to sirolimus metabolism (CYP3A): 95.8% and 95.8±4.8%
% of Contribution of CYP2C8 to sirolimus metabolism (CYP2C8): less than 10% and 8.5±4.3%
Mean sirolimus oral clearance ([2]; age group 1 year (≥1, <2), n=5): 17 ± 4 L/h
Mean sirolimus oral clearance ([2]; age group 1–8 months (<1), n=9): 11 ± 3 L/h
Mean sirolimus oral clearance ([2]; age group 2 years (≥2, <3), n=3): 21 ± 3 L/h
Mean sirolimus oral clearance ([2]; age group 3–18 years (≥3), n=27): 18 ± 6 L/h
Observed CLmatured ([2]; clinical clearance estimates, patients 1 months to 3 years, n = 20, Emax model): 19.4 ± 2.2 L/h/70 kg
SMILES: CO[C@H]1C[C@@H]2CC[C@@H](C)[C@@](O)(O2)C(=O)C(=O)N2CCCC[C@H]2C(=O)O[C@H]([C@H](C)C[C@@H]2CC[C@@H](O)[C@H](OC)C2)CC(=O)[C@H](C)/C=C(\C)[C@@H](O)[C@@H](OC)C(=O)[C@H](C)C[C@H](C)/C=C/C=C/C=C/1C [sirolimus]
substrate of P-glycoprotein (MDR1/ABCB1) [1]: substrate
